Assays:
Assay type in all cases: functional
Tobacco mosaic virus [1] = assay: In vivo antiviral activity against Tobacco mosaic virus (TMV) inoculated right side of Nicotiana tabacum L. leaves assessed as protection effect at 100 ug/mL preincubated 12 hr before viral challenge measured after 3 to 4 days
Outline: (§1)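 Protective test on same-age growing Xanthi nc tobacco leaves. Compound solution was smeared on the left half and solvent on the right half as control. After 12 h, leaves were inoculated with TMV applied by brush. Inhibition % = (mean control lesions − mean treated lesions)/mean control lesions × 100. Three replicates.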

Tobacco mosaic virus [2] = assay: In vivo antiviral activity against Tobacco mosaic virus (TMV) inoculated right side of Nicotiana tabacum L. leaves assessed as protection effect at 500 ug/mL preincubated 12 hr before viral challenge measured after 3 to 4 days; outline: as §1
Tobacco mosaic virus [3] = assay: In vivo antiviral activity against Tobacco mosaic virus (TMV) pre-inoculated Nicotiana tabacum L. leaves assessed as curative effect at 100 ug/mL measured after 3 to 4 days
Outline: (§2)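 Curative test on same-age growing Xanthi nc leaves. Whole leaves were first inoculated with TMV (6.0 × 10−3 mg mL−1), then washed with water and dried. Compound solution was smeared on the left half and solvent on the right half as control. Local lesions were counted 3–4 days after inoculation, and inhibition % was derived from mean lesion numbers. Three replicates.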

Tobacco mosaic virus [4] = assay: In vivo antiviral activity against Tobacco mosaic virus (TMV) pre-inoculated Nicotiana tabacum L. leaves assessed as curative effect at 500 ug/mL measured after 3 to 4 days; outline: as §2
Tobacco mosaic virus [5] = assay: In vivo antiviral activity against Tobacco mosaic virus (TMV) inoculated left side of Nicotiana tabacum L. leaves assessed as inactivation effect at 100 ug/mL co-incubated with virus measured after 3 to 4 days
Outline: (§3)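 Inactivation test in N. tabacum var. Xanthi nc. Virus was mixed with an equal volume of compound solution for 30 min and the mixture inoculated on the left leaf half. The right half received a solvent–virus mixture as control. Local lesions were counted 3–4 days after inoculation. Inhibition % was calculated from mean lesion numbers of control versus treated halves. Three replicates.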

Tobacco mosaic virus [6] = assay: In vivo antiviral activity against Tobacco mosaic virus (TMV) inoculated left side of Nicotiana tabacum L. leaves assessed as inactivation effect at 500 ug/mL co-incubated with virus measured after 3 to 4 days; outline: as §3
Tobacco mosaic virus [7] = assay: Antiviral activity against Tobacco mosaic virus (TMV) inoculated in 5-6 growth stage leaf assessed as inhibition effect at 100 ug/mL at 25 degC after 72 hr by half-leaf method
Outline: (§4)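 Half-leaf assay on fresh leaves of Nicotiana tabacum var. Xanthi nc at the 5–6 growth stage. Leaves were rub-inoculated with leaf juice (TMV 5.88 × 10−2 μg mL−1) and cut in halves along the main vein. One half was immersed in compound solution and the other in double-distilled water for 20 min, then kept at 25 °C for 72 h. Inhibition % = (mean control lesions − mean treated lesions)/mean control lesions × 100. At least 3 replicates.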

Tobacco mosaic virus [8] = assay: Antiviral activity against Tobacco mosaic virus (TMV) inoculated in 5-6 growth stage leaf assessed as inhibition effect at 500 ug/mL at 25 degC after 72 hr by half-leaf method; outline: as §4
Tobacco mosaic virus [9] = assay: Antiviral activity against Tobacco mosaic virus (TMV) assessed as inhibition at 500 ug/mL
Outline: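 Half-leaf method on fresh Nicotiana tabacum var. Xanthi nc leaves at the 5–6 growth stage. Leaves were inoculated by juice-leaf rubbing with TMV at 5.88 × 10−2 μg mL−1, then cut in halves along the main vein. Halves were immersed 20 min in compound solution or double-distilled water as control, then kept 25 °C for 72 h. Inhibition % = (mean control lesions − mean treated lesions)/mean control lesions × 100. At least 3 replicates.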

Tobacco mosaic virus [10] = assay: Antiviral activity against Tobacco mosaic virus (TMV) assessed as inhibition at 1 ug/mL

Structure (SMILES) | Activity (Tobacco mosaic virus [1]) | Activity (Tobacco mosaic virus [2]) | Activity (Tobacco mosaic virus [3]) | Activity (Tobacco mosaic virus [4]) | Activity (Tobacco mosaic virus [5]) | Activity (Tobacco mosaic virus [6]) | inhibition at 100 µg/mL (Tobacco mosaic virus [7]) | inhibition at 500 µg/mL (Tobacco mosaic virus [8]) | inhibition at 500 µg/mL (Tobacco mosaic virus [9]) | inhibition at 1 µg/mL (Tobacco mosaic virus [10])
COc1ccc2c3c(c4cc(OC)c(OC)cc4c2c1)CN1CCC[C@H]1[C@H]3O | 24.5% | 41.3% | 17.2% | 40% | 0% | 32.4% | 29.6% | 45.2% | – | –
COc1ccc2c3c(c4cc(OC)c(OC)cc4c2c1)CN1CCC[C@@H]1[C@@H]3O | 30.2% | 54.4% | 27.8% | 56.2% | 33.3% | 51.2% | 33.1% | 47.7% | – | –
COc1ccc2c3c(c4cc(OC)c(OC)cc4c2c1)CN1CCC[C@H]1C3 | 51.3% | 70.2% | 43.7% | 65.1% | 40.3% | 59.8% | 50% | 71.2% | – | –
COc1ccc2c3c(c4cc(OC)c(OC)cc4c2c1)CN1CCC[C@@H]1C3 | 31.7% | 60.5% | 24.5% | 44.7% | 23.6% | 48.9% | 32.9% | 56.5% | – | –
COc1cc2c3c(c4cc(OC)c(OC)cc4c2cc1OC)[C@@H](O)[C@H]1CCCN1C3 | 26.5% | 53.9% | 32.8% | 43.4% | 26.7% | 49.2% | 23% | 51.2% | – | –
COc1ccc2c3c(c4cc(OC)c(OC)cc4c2c1)[C@H](O)[C@@H]1CCCN1C3 | 0% | 21.2% | 0% | 19.3% | 0% | 24.8% | 23% | 51.2% | – | –
COc1ccc2c3c(c4cc(OC)c(OC)cc4c2c1)[C@@H](O)[C@H]1CCCN1C3 | 7.3% | 39.6% | 10.2% | 34.9% | 14.2% | 38.5% | 21.6% | 43.5% | – | –
O=C1NCNC(=O)N1 | – | – | – | – | – | – | – | – | 50% | –
CC(=O)N1CN(C(C)=O)C(=O)NC1=O | – | – | – | – | – | – | – | – | 50% | –
COc1cc2c3c(c4cc(OC)c(OC)cc4c2cc1OC)NC[C@@H]1CCCN1C3 | 28.5% | 53.6% | 22.7% | 44.6% | 20.3% | 42.5% | 18.5% | 50% | – | –
COc1cc2c3c(c4cc(OC)c(OC)cc4c2cc1OC)NC(=O)[C@H]1CCCN1C3 | 19.7% | 36.4% | 18.9% | 35.7% | 21.2% | 34.9% | 20% | 32.2% | – | –
COc1cc2cc(CN3CCC[C@H]3C)c3cc(OC)c(OC)cc3c2cc1OC | 13.1% | 39.6% | 0% | 25.8% | 0% | 25.2% | 0% | 29.8% | – | –
COc1cc2cc(C(=O)N3CCC[C@H]3C)c3cc(OC)c(OC)cc3c2cc1OC | 18.9% | 43.3% | 6.2% | 30.1% | 9.6% | 31.3% | 15.3% | 38.4% | – | –
COc1cc2c3c(c4cc(OC)c(OC)cc4c2cc1OC)C(=O)n1cccc1C3 | 5.3% | 21.5% | 0% | 17.5% | 8.5% | 22.6% | 0% | 15.3% | – | –
COc1cc2c3c(c4cc(OC)c(OC)cc4c2cc1OC)C(=O)N1CCC[C@H]1C3 | 23.4% | 43.5% | 14.8% | 30.1% | 20.5% | 37% | 30.9% | 48.1% | – | –
COc1cc2c3c(c4cc(OC)c(OC)cc4c2cc1OC)NC[C@H]1CCCN1C3 | 33.7% | 46.5% | 28.7% | 44.6% | 12.6% | 31.5% | 23.1% | 40.4% | – | –
COc1cc2c3c(c4cc(OC)c(OC)cc4c2cc1OC)NC(=O)[C@@H]1CCCN1C3 | 7.6% | 29.7% | 0% | 31.5% | 22.2% | 32.9% | 4.6% | 34.8% | – | –
COc1cc2c3c(c4cc(OC)c(OC)cc4c2cc1OC)[C@H](O)[C@@H]1CCCN1C3 | 20% | 63.7% | 30.6% | 61.9% | 32.9% | 57.8% | 34.7% | 62.4% | – | –
COc1cc2c3c(c4ccc(O)cc4c2cc1OC)CN1CCC[C@@H]1C3 | – | – | – | – | – | – | – | – | – | 70%
COc1ccc2c3c(c4cc(OC)c(OC)cc4c2c1)C[C@H]1CCCN1C3 [(-)-ANTOFINE] | 20.4% | 45.5% | 19.4% | 46% | 15.3% | 42.7% | 27.4% | 52.8% | – | –
COc1cc2c3c(c4cc(OC)c(OC)cc4c2cc1OC)CN1CCC[C@H]1C3 [(S)-TYLOPHORINE] | 28.6% | 56.8% | 37% | 53.8% | 34.2% | 50.5% | 36.9% | 54.1% | – | –
COc1ccc2c3c(c4cc(OC)c(OC)cc4c2c1)C[C@@H]1CCCN1C3 [HYPOESTESTATIN 1] | 28.4% | 56.4% | 26.7% | 55.5% | 37.2% | 51.1% | 30.5% | 60.2% | – | –
CNCC(=O)N[C@@H](CO)C(=O)N[C@H]1[C@H](O)[C@@H](O)[C@H](n2ccc(N)nc2=O)O[C@@H]1C(N)=O [NINGNANMYCIN] | 25.2% | 66.6% | 18.9% | 56% | 37.7% | 68.5% | 30.4% | 71.4% | – | –
NC(=O)c1ncn([C@@H]2O[C@H](CO)[C@@H](O)[C@H]2O)n1 [RIBAVIRIN] | 7.5% | 38.9% | 8.2% | 36.7% | 9.8% | 33.8% | 12.5% | 40% | – | –
COc1cc2c3c(c4cc(OC)c(OC)cc4c2cc1OC)CN1CCC[C@@H]1C3 [TYLOPHORINE] | 22.5% | 47.6% | 26.4% | 44.2% | 15.1% | 39% | 21.1% | 49.7% | – | –
